Source: ChEMBL document CHEMBL2390929, “New nitric oxide donating 1,2,4-triazole/oxime hybrids: synthesis, investigation of anti-inflammatory, ulceroginic liability and antiproliferative activities” (Bioorg Med Chem, 2013)

Assays:
K562 = assay: Cytotoxicity against human K562 cells assessed as cell growth at 10^-5 M after 48 hrs by SRB assay; assay type: functional; conditions: K562, 48 h, read-out: Activity
Summary of the method: (§1)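 NCI 60-cell-line primary one-dose screen across nine tumour subpanels. Compound added at a single concentration of 10^-5 M and cultures incubated 48 h. Endpoint was sulforhodamine B protein staining read spectrophotometrically, with growth expressed as percent of untreated control cells.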

SK-MEL-28 = assay: Cytotoxicity against human SK-MEL-28 cells assessed as cell growth at 10^-5 M after 48 hrs by SRB assay; assay type: functional; conditions: SK-MEL-28, 48 h, read-out: Activity
Summary of the method: (§2)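 NCI-60 one-dose screen across nine tumour subpanels. Each agent added once at 10^-5 M, cultures incubated 48 h. Endpoint is sulforhodamine B protein staining read spectrophotometrically. Output is percent growth of treated cells relative to untreated controls.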

RPMI-8226 = assay: Cytotoxicity against human RPMI8226 cells assessed as cell growth at 10^-5 M after 48 hrs by SRB assay; assay type: functional; conditions: RPMI-8226, 48 h, read-out: Activity; summary of the method: as §1
NCI-H460 = assay: Cytotoxicity against human NCI-H460 cells assessed as cell growth at 10^-5 M after 48 hrs by SRB assay; assay type: functional; conditions: NCI-H460, 48 h, read-out: Activity; summary of the method: as §1
UO-31 = assay: Cytotoxicity against human UO31 cells assessed as cell growth at 10^-5 M after 48 hrs by SRB assay; assay type: functional; conditions: UO-31, 48 h, read-out: Activity; summary of the method: as §2
U-251 = assay: Cytotoxicity against human U251 cells assessed as cell growth at 10^-5 M after 48 hrs by SRB assay; assay type: functional; conditions: U-251, 48 h, read-out: Activity; summary of the method: as §2
KM12 = assay: Cytotoxicity against human KM12 cells assessed as cell growth at 10^-5 M after 48 hrs by SRB assay; assay type: functional; conditions: KM12, 48 h, read-out: Activity; summary of the method: as §1
[1] = Induction of nitric oxide release in phosphate buffer at pH 7.4 at 0.1 mM after 1 hr by Griess method in presence of 0.5 mM of N-acetylcysteine; assay type: physicochemical; conditions: pH 7.4, 1 h, 100 µM
Summary of the method: (§3)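 Compound in DMF diluted to final 10^-4 M in 1:1 50 mM phosphate buffer pH 7.4/MeOH with 5×10^-4 M N-acetylcysteine, 37 °C. Aliquot mixed with Griess reagent, 10 min at room temperature, A546 read. Nitrite quantified against sodium nitrite standards (10–80 nmol/mL); NO expressed as mol/mol. n = 4 reaction mixtures per compound.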

HCT-116 = assay: Cytotoxicity against human HCT116 cells assessed as cell growth at 10^-5 M after 48 hrs by SRB assay; assay type: functional; conditions: HCT-116, 48 h, read-out: Activity; summary of the method: as §1
HL-60(TB) = assay: Cytotoxicity against human HL-60(TB) cells assessed as cell growth at 10^-5 M after 48 hrs by SRB assay; assay type: functional; conditions: HL-60, 48 h, read-out: Activity
Summary of the method: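 NCI 60-cell-line one-dose screen: compound added to cultures at a single concentration of 10^-5 M, incubated 48 h. End point by sulforhodamine B protein staining, read spectrophotometrically. Value is percent growth of treated cells relative to untreated control cells.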

Rattus norvegicus [2] = assay: Antiinflammatory activity in albino rat assessed as inhibition of carrageenan-induced paw edema at 0.28 mmol/kg, po after 2 hrs relative to control; assay type: functional
Summary of the method: (§4)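 Adult male albino rats (120–140 g), four per group, fasted 24 h with water allowed. Test agent suspended in 0.5% w/v aqueous CMC and given orally at 0.28 mmol/kg; controls received CMC alone. After 30 min, 0.1 mL fresh 1% carrageenan in saline was injected subplantar into the right hind paw and saline into the left. Paw thickness was measured by Vernier caliper; % inhibition = [(VR−VL)control − (VR−VL)treated]/(VR−VL)control ×100. Mean ± SEM, one-way ANOVA.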

UACC-62 = assay: Cytotoxicity against human UACC62 cells assessed as cell growth at 10^-5 M after 48 hrs by SRB assay; assay type: functional; conditions: UACC-62, 48 h, read-out: Activity; summary of the method: as §2
NCI-H226 = assay: Cytotoxicity against human NCI-H226 cells assessed as cell growth at 10^-5 M after 48 hrs by SRB assay; assay type: functional; conditions: NCI-H226, 48 h, read-out: Activity; summary of the method: as §1
OVCAR-8 = assay: Cytotoxicity against human OVCAR8 cells assessed as cell growth at 10^-5 M after 48 hrs by SRB assay; assay type: functional; conditions: OVCAR-8, 48 h, read-out: Activity; summary of the method: as §1
[3] = Cytotoxicity against human EKVX cells assessed as cell growth at 10^-5 M after 48 hrs by SRB assay; assay type: functional; conditions: read-out: Activity; summary of the method: as §1
ACHN = assay: Cytotoxicity against human ACHN cells assessed as cell growth at 10^-5 M after 48 hrs by SRB assay; assay type: functional; conditions: read-out: Activity; summary of the method: as §1
PC-3 = assay: Cytotoxicity against human PC3 cells assessed as cell growth at 10^-5 M after 48 hrs by SRB assay; assay type: functional; conditions: PC-3, 48 h, read-out: Activity; summary of the method: as §1
OVCAR-5 = assay: Cytotoxicity against human OVCAR5 cells assessed as cell growth at 10^-5 M after 48 hrs by SRB assay; assay type: functional; conditions: OVCAR-5, 48 h, read-out: Activity; summary of the method: as §1
Rattus norvegicus [4] = assay: Gastrointestinal toxicity in albino rat assessed as ulcer index at 0.28 mmol/kg, po (reference value: 0.60 +/- 0.05); assay type: organism-based; conditions: in vivo
HCT-15 = assay: Cytotoxicity against human HCT15 cells assessed as cell growth at 10^-5 M after 48 hrs by SRB assay; assay type: functional; conditions: HCT-15, 48 h, read-out: Activity; summary of the method: as §1
[5] = Induction of nitric oxide release in phosphate buffer at pH 7.4 at 0.1 mM after 3 hrs by Griess method in presence of 0.5 mM of N-acetylcysteine; assay type: physicochemical; conditions: pH 7.4, 3 h, 100 µM; summary of the method: as §3
HOP-62 = assay: Cytotoxicity against human HOP62 cells assessed as cell growth at 10^-5 M after 48 hrs by SRB assay; assay type: functional; conditions: HOP-62, 48 h, read-out: Activity; summary of the method: as §1
SW-620 = assay: Cytotoxicity against human SW620 cells assessed as cell growth at 10^-5 M after 48 hrs by SRB assay; assay type: functional; conditions: SW-620, 48 h, read-out: Activity; summary of the method: as §2
NCI/ADR-RES = assay: Cytotoxicity against human NCI/ADR-RES cells assessed as cell growth at 10^-5 M after 48 hrs by SRB assay; assay type: functional; conditions: read-out: Activity; summary of the method: as §1
Rattus norvegicus [6] = assay: Antiinflammatory activity in albino rat assessed as inhibition of carrageenan-induced paw edema at 0.28 mmol/kg, po after 4 hrs relative to control; assay type: functional; summary of the method: as §4
CCRF-CEM = assay: Cytotoxicity against human CCRF-CEM cells assessed as cell growth at 10^-5 M after 48 hrs by SRB assay; assay type: functional; conditions: read-out: Activity; summary of the method: as §1
SNB-19 = assay: Cytotoxicity against human SNB19 cells assessed as cell growth at 10^-5 M after 48 hrs by SRB assay; assay type: functional; conditions: SNB-19, 48 h, read-out: Activity; summary of the method: as §2
T47D = assay: Cytotoxicity against human T47D cells assessed as cell growth at 10^-5 M after 48 hrs by SRB assay; assay type: functional; conditions: read-out: Activity; summary of the method: as §2
HOP-92 = assay: Cytotoxicity against human HOP92 cells assessed as cell growth at 10^-5 M after 48 hrs by SRB assay; assay type: functional; conditions: HOP-92, 48 h, read-out: Activity; summary of the method: as §1

## O/N=C(/CSc1nnc(-c2ccccc2)n1-c1ccccc1)c1ccccc1
K562
  growth at 10 µM: 74.6%
SK-MEL-28
  growth at 10 µM: 118%
RPMI-8226
  growth at 10 µM: 85.6%
NCI-H460
  growth at 10 µM: 97.3%
UO-31
  growth at 10 µM: 77.4%
U-251
  growth at 10 µM: 82.3%
KM12
  growth at 10 µM: 97.5%
[1]
  Activity: 0.06 mol/mol
HCT-116
  growth at 10 µM: 92.3%
HL-60(TB)
  growth at 10 µM: 92.2%
Rattus norvegicus [2]
  inhibition in vivo at 280 µmol/kg: 63%
UACC-62
  growth at 10 µM: 87.7%
NCI-H226
  growth at 10 µM: 95.6%
OVCAR-8
  growth at 10 µM: 93.2%
[3]
  growth at 10 µM: 95.4%
ACHN
  growth at 10 µM: 117%
PC-3
  growth at 10 µM: 82.8%
OVCAR-5
  growth at 10 µM: 125%
Rattus norvegicus [4]
  UI: 2.53
HCT-15
  growth at 10 µM: 101%
[5]
  Activity: 0.12 mol/mol
HOP-62
  growth at 10 µM: 109%
SW-620
  growth at 10 µM: 98.8%
NCI/ADR-RES
  growth at 10 µM: 100%
Rattus norvegicus [6]
  inhibition in vivo at 280 µmol/kg: 79%
CCRF-CEM
  growth at 10 µM: 91%
SNB-19
  growth at 10 µM: 84.8%
T47D
  growth at 10 µM: 98%

## COc1ccc(-c2nnc(SC/C(=N/O)c3ccccc3)n2-c2ccccc2)cc1OC
K562
  growth at 10 µM: 88.7%
SK-MEL-28
  growth at 10 µM: 113%
RPMI-8226
  growth at 10 µM: 69.4%
NCI-H460
  growth at 10 µM: 114%
UO-31
  growth at 10 µM: 80.1%
U-251
  growth at 10 µM: 101%
KM12
  growth at 10 µM: 99.8%
[1]
  Activity: 0.15 mol/mol
HOP-92
  growth at 10 µM: 86.5%
HCT-116
  growth at 10 µM: 92%
HL-60(TB)
  growth at 10 µM: 68.2%
Rattus norvegicus [2]
  inhibition in vivo at 280 µmol/kg: 61%
UACC-62
  growth at 10 µM: 89.5%
NCI-H226
  growth at 10 µM: 94.9%
OVCAR-8
  growth at 10 µM: 90.7%
[3]
  growth at 10 µM: 101%
ACHN
  growth at 10 µM: 95.4%
PC-3
  growth at 10 µM: 91.6%
OVCAR-5
  growth at 10 µM: 100%
Rattus norvegicus [4]
  UI: 5.71
HCT-15
  growth at 10 µM: 98.3%
[5]
  Activity: 0.18 mol/mol
HOP-62
  growth at 10 µM: 99.2%
SW-620
  growth at 10 µM: 110%
NCI/ADR-RES
  growth at 10 µM: 93.2%
Rattus norvegicus [6]
  inhibition in vivo at 280 µmol/kg: 81%
CCRF-CEM
  growth at 10 µM: 84.4%
SNB-19
  growth at 10 µM: 101%
T47D
  growth at 10 µM: 90.1%

## COc1ccc(-c2nnc(SC/C(=N/O)c3ccccc3)n2-c2ccccc2)cc1
K562
  growth at 10 µM: 82.1%
SK-MEL-28
  growth at 10 µM: 117%
RPMI-8226
  growth at 10 µM: 73.5%
NCI-H460
  growth at 10 µM: 106%
UO-31
  growth at 10 µM: 87.1%
U-251
  growth at 10 µM: 98.6%
KM12
  growth at 10 µM: 112%
[1]
  Activity: 0.08 mol/mol
HOP-92
  growth at 10 µM: 101%
HCT-116
  growth at 10 µM: 93.2%
HL-60(TB)
  growth at 10 µM: 95.9%
Rattus norvegicus [2]
  inhibition in vivo at 280 µmol/kg: 63%
UACC-62
  growth at 10 µM: 94.3%
NCI-H226
  growth at 10 µM: 103%
OVCAR-8
  growth at 10 µM: 102%
[3]
  growth at 10 µM: 102%
ACHN
  growth at 10 µM: 107%
PC-3
  growth at 10 µM: 86.4%
OVCAR-5
  growth at 10 µM: 109%
Rattus norvegicus [4]
  UI: 7.57
HCT-15
  growth at 10 µM: 95.1%
[5]
  Activity: 0.09 mol/mol
HOP-62
  growth at 10 µM: 111%
SW-620
  growth at 10 µM: 114%
NCI/ADR-RES
  growth at 10 µM: 97.9%
Rattus norvegicus [6]
  inhibition in vivo at 280 µmol/kg: 80%
CCRF-CEM
  growth at 10 µM: 83.5%
SNB-19
  growth at 10 µM: 97.3%
T47D
  growth at 10 µM: 86%

## CCn1c(SC/C(=N/O)c2ccccc2)nnc1-c1ccc(OC)c(OC)c1
K562
  growth at 10 µM: 93.4%
SK-MEL-28
  growth at 10 µM: 103%
RPMI-8226
  growth at 10 µM: 101%
NCI-H460
  growth at 10 µM: 105%
UO-31
  growth at 10 µM: 85.4%
U-251
  growth at 10 µM: 101%
KM12
  growth at 10 µM: 100%
[1]
  Activity: 0.06 mol/mol
HOP-92
  growth at 10 µM: 107%
HCT-116
  growth at 10 µM: 108%
HL-60(TB)
  growth at 10 µM: 95.8%
Rattus norvegicus [2]
  inhibition in vivo at 280 µmol/kg: 67%
UACC-62
  growth at 10 µM: 95.5%
NCI-H226
  growth at 10 µM: 97.6%
OVCAR-8
  growth at 10 µM: 104%
[3]
  growth at 10 µM: 102%
ACHN
  growth at 10 µM: 103%
PC-3
  growth at 10 µM: 101%
OVCAR-5
  growth at 10 µM: 107%
Rattus norvegicus [4]
  UI: 1.58
HCT-15
  growth at 10 µM: 105%
[5]
  Activity: 0.2 mol/mol
HOP-62
  growth at 10 µM: 85.9%
SW-620
  growth at 10 µM: 106%
NCI/ADR-RES
  growth at 10 µM: 103%
Rattus norvegicus [6]
  inhibition in vivo at 280 µmol/kg: 82%
CCRF-CEM
  growth at 10 µM: 98%
SNB-19
  growth at 10 µM: 99.9%
T47D
  growth at 10 µM: 99.6%
